“And” between values parts separate entries of the source, which are not always exact repeats. Identical values can stand only once. Blank lines part the entries; values can stand above or below the compound they belong to.
Legend:
Coagulation factor X = Coagulation factor X (Homo sapiens, UniProt P00742); experiment: Inhibitory activity against serine protease Coagulation factor X
Method in brief: (§1)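 Inhibition constants (Ki) for each serine protease are the average of at least two determinations, with assay variation of ±10%.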

Plasma kallikrein = Plasma kallikrein (Homo sapiens, UniProt P03952); experiment: Inhibitory activity against serine protease plasma kallikrein; method in brief: as §1
Plasma kallikrein, sequence (P03952 20-390 limits assumed): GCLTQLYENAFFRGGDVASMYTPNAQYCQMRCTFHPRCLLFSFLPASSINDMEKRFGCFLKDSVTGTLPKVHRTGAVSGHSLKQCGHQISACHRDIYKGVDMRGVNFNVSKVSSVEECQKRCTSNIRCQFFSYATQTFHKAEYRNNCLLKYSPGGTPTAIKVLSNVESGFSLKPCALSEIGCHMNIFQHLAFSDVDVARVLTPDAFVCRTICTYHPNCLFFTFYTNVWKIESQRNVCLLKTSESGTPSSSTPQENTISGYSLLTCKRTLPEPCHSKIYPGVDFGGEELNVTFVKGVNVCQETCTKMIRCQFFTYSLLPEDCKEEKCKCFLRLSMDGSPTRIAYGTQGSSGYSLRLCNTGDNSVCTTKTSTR
Plasma kallikrein, sequence (P03952 391-638 limits assumed): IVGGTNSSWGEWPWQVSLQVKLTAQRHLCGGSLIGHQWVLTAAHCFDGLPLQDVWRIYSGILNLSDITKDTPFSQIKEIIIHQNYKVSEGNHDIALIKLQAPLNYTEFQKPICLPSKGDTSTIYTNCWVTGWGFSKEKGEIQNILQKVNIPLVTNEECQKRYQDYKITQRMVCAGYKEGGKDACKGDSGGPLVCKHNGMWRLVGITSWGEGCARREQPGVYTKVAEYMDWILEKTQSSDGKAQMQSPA

[1] = target: Tissue-type plasminogen activator (Homo sapiens, UniProt P00750); experiment: Inhibitory activity against serine protease TPA; method in brief: as §1
Tissue-type plasminogen activator, sequence (P00750 whole entry): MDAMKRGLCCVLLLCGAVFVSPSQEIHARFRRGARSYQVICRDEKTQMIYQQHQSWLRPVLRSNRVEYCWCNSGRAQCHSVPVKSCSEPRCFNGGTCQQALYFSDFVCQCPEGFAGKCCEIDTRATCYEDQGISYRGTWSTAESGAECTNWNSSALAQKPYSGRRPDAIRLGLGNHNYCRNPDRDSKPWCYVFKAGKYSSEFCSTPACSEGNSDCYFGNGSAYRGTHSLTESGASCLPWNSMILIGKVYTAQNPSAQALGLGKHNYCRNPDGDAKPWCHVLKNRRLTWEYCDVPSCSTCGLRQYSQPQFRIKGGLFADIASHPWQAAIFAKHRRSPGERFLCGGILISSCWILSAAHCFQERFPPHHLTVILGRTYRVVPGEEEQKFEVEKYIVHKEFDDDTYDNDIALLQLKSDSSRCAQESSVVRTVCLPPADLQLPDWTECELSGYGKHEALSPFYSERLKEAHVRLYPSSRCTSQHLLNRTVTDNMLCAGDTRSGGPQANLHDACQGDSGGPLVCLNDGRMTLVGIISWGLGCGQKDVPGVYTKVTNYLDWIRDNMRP

Serine protease 1 = Serine protease 1 (Homo sapiens, UniProt P07477); experiment: In vitro inhibition of human trypsin.; method in brief: as §1
Serine protease 1, sequence (P07477 whole entry): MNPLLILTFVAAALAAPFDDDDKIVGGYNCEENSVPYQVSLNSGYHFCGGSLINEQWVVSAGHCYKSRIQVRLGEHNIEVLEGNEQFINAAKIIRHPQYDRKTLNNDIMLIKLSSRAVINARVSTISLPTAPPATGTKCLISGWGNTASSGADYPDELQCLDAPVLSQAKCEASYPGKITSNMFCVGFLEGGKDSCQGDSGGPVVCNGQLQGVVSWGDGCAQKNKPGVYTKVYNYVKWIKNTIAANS

Plasminogen = Plasminogen (Homo sapiens, UniProt P00747); experiment: Inhibitory activity against serine protease plasmin
Plasminogen, sequence (P00747 97-580 limits assumed): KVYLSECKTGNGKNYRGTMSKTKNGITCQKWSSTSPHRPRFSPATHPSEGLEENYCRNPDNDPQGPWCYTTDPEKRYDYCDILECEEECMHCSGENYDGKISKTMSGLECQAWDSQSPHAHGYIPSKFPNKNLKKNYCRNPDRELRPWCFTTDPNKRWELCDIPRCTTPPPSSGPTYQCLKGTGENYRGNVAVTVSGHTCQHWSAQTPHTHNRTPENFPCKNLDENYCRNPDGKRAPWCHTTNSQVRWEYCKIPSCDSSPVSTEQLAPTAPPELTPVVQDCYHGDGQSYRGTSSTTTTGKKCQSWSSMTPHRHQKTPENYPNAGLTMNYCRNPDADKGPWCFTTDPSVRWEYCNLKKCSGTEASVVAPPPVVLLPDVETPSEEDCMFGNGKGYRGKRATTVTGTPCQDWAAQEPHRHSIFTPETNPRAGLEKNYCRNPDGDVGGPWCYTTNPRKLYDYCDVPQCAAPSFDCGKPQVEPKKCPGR
Plasminogen, sequence (P00747 581-810 limits assumed): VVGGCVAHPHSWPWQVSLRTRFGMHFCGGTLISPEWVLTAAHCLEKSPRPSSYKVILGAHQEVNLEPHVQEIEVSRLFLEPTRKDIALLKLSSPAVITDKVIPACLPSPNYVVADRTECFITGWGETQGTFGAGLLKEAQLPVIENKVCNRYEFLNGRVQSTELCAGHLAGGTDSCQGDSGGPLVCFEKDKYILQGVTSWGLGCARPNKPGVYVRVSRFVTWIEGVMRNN

Prothrombin = Prothrombin (Homo sapiens, UniProt P00734); experiment: Inhibition of Thrombin
Rattus norvegicus [2] = species: Rattus norvegicus; experiment: Final concentration in rat plasma; type: functional, organism-based
Method in brief: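 Rats received an iv infusion at 10 µg/kg/min in saline for 120 min before a FeCl3 vascular insult. Plasma inhibitor level was measured at the end of the experiment.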

[3] = Partition coefficient (logP); type: physicochemical; settings: octanol/water
Rattus norvegicus [4] = species: Rattus norvegicus; experiment: Concentration of inhibitor in rat plasma required to double the activated thromboplastin time; type: functional
[5] = concentration of compound in human plasma required to double the activated thromboplastin time; type: functional
[6] = Oral bioavailability in rat (dose 10 mg/kg); type: ADME, organism-based; settings: in vivo
Method in brief: (§2)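 Rats were given a single oral dose of 10 mg/kg as a suspension in 1% methocel. Oral bioavailability (F, %) was then determined.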

[7] = Antithrombotic activity was assessed from the associated plasma protein binding in Human, determined in a thrombin chromogenic assay; type: functional
Rattus norvegicus [8] = species: Rattus norvegicus; experiment: Antithrombotic activity was assessed from the associated plasma protein binding in Rats, determined in a thrombin chromogenic assay; type: functional
[9] = Oral bioavailability (5 mg/kg) was determined in dogs; type: ADME, organism-based, Canis lupus familiaris; settings: dog, in vivo
Method in brief: (§3)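 Dogs were given a single oral dose of 5 mg/kg as a suspension in 1% methocel. Oral bioavailability (F, %) was then determined.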

[10] = Concentration of inhibitor in human plasma required to double the activated thromboplastin time; type: functional
Rattus norvegicus [11] = species: Rattus norvegicus; experiment: Antithrombotic activity was assessed from the associated plasma protein binding in rat, determined in a thrombin chromogenic assay; type: functional
[12] = Half-life period after, peroral injection of 5 mg/kg in dogs; type: ADME, organism-based, Canis lupus familiaris; set-up: dose 5 mg/kg, route oral; settings: dog, in vivo, po
[13] = Area under curve was evaluated after intravenous injection of 1 mg/kg of compound in dogs; type: ADME, organism-based, Canis lupus familiaris; set-up: dose 1 mg/kg, route intravenous; settings: dog, in vivo
Rattus norvegicus [14] = species: Rattus norvegicus; experiment: concentration of compound in rat required to double the activated thromboplastin time; type: functional
Homo sapiens = species: Homo sapiens; experiment: concentration of compound in human required to double the activated thromboplastin time; type: functional
[15] = Oral bioavailability in rat after peroral injection of 10 mg/kg of compound; type: ADME, organism-based; settings: in vivo; method in brief: as §2
[16] = Area under curve was evaluated after intravenous injection of 1 mg/kg of compound in rats; type: ADME, organism-based; set-up: dose 1 mg/kg, route intravenous; settings: rat, in vivo
[17] = Oral bioavailability (5 mg/kg, oral) was determined in dogs; type: ADME, organism-based, Canis lupus familiaris; settings: dog, in vivo; method in brief: as §3
[18] = Oral bioavailability in dog after peroral injection of 5 mg/kg of compound; type: ADME, organism-based, Canis lupus familiaris; settings: in vivo; method in brief: as §3
[19] = Half-life period after, intravenous injection of 1 mg/kg in rats; type: ADME, organism-based; set-up: dose 1 mg/kg, route intravenous; settings: rat, in vivo
[20] = Oral bioavailability in rat (dose 10 mg/kg p.o.); type: ADME, organism-based; settings: in vivo; method in brief: as §2
[21] = Half-life period after, intravenous injection of 1 mg/kg in dogs; type: ADME, organism-based, Canis lupus familiaris; set-up: dose 1 mg/kg, route intravenous; settings: dog, in vivo
[22] = Clearance from rat plasma after intravenous injection of 1 mg/kg of compound; type: ADME, organism-based; set-up: dose 1 mg/kg, route intravenous
[23] = Clearance from dog plasma after intravenous injection of 1 mg/kg of compound; type: ADME, organism-based, Canis lupus familiaris; set-up: dose 1 mg/kg, route intravenous
Rattus norvegicus [24] = species: Rattus norvegicus; experiment: concentration of compound in rat plasma required to double the activated thromboplastin time; type: functional

Coagulation factor X, sequence (P00742 41-179 limits assumed): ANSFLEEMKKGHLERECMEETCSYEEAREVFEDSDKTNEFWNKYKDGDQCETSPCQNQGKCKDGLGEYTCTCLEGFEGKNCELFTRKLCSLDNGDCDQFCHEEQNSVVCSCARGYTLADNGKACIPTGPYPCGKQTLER
Coagulation factor X, sequence (P00742 235-488 limits assumed): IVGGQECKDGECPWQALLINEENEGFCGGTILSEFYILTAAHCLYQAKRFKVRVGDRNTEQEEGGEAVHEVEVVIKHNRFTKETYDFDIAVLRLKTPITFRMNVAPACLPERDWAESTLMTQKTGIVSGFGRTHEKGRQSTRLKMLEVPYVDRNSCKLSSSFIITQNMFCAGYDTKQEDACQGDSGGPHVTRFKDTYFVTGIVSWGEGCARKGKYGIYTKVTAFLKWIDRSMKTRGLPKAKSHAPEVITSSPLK

SMILES: NC1CCC(CNC(=O)[C@@H]2CCCN2C(=O)CC(c2ccccc2)c2ccccn2)CC1 (single isomer, unassigned; diastereomer 1)
Ki (Coagulation factor X): 370 µM
Ki (Plasma kallikrein): 767 µM
Ki [1]: > 1000 µM
Ki (Serine protease 1): 0.89 µM
Ki (Plasminogen): > 1000 µM
Ki (Prothrombin): 0.0018 µM

SMILES: NC1CCC(CNC(=O)[C@@H]2CCCN2C(=O)CC(c2cccnc2)c2ccc3c(c2)OCO3)CC1 (single isomer, unassigned; diastereomer 2)
Concentration (Rattus norvegicus [2]): 4000 nM

SMILES: NC1CCC(CNC(=O)[C@@H]2CCCN2C(=O)CC(c2cccnc2)c2ccc3c(c2)OCO3)CC1.O=C(O)C(F)(F)F (single isomer, unassigned; diastereomer 2)
logP [3]: -1.62
Ki (Coagulation factor X): 1000 µM
Ki (Plasma kallikrein): 1000 µM
2x APTT (Rattus norvegicus [4]): 0.38 µM
Ki [1]: > 500 µM
Ki (Serine protease 1): 2.6 µM
2x APTT [5]: 0.3 µM
Ki (Plasminogen): 572 µM
Ki (Prothrombin): 0.00028 µM
bioavailability [6]: < 5%

SMILES: NC1CCC(CNC(=O)[C@@H]2CCCN2C(=O)CC(c2ccccc2)c2cccnc2)CC1.O=C(O)C(F)(F)F (single isomer, unassigned; diastereomer 2)
logP [3]: -0.64
Activity [7]: 35%
Ki (Coagulation factor X): > 1000 µM
Ki (Plasma kallikrein): 476 µM
2x APTT (Rattus norvegicus [4]): 0.59 µM
Ki [1]: 746 µM
Ki (Serine protease 1): 2.2 µM
2x APTT [5]: 0.47 µM
Ki (Plasminogen): > 1000 µM
Ki (Prothrombin): 0.0022 µM
Activity (Rattus norvegicus [8]): 56%
bioavailability [9]: 8%

SMILES: Cl.NC1CCC(CNC(=O)[C@@H]2CCCN2C(=O)CC2c3ccccc3C=Cc3ccccc32)CC1 (some centres not stated)
logP [3]: 0.27
Ki (Coagulation factor X): > 1000 µM
Ki (Plasma kallikrein): 775 µM
Ki [1]: 268 µM
Ki (Serine protease 1): 1.6 µM
Ki (Plasminogen): 414 µM
Ki (Prothrombin): 0.003 µM
bioavailability [6]: 51%

SMILES: CC1CNc2c(cccc2S(=O)(=O)N[C@@H](CCCNC(=N)N)C(=O)N2CCC(C)C[C@@H]2C(=O)O)C1 (single isomer, unassigned) [ARGATROBAN]
2x APTT [10]: 0.28 µM

SMILES: NC1CCC(CNC(=O)[C@@H]2CCCN2C(=O)CC(c2ccccc2)c2ccccn2)CC1 (single isomer, unassigned; diastereomer 2)
Ki (Serine protease 1): 5 µM
Ki (Prothrombin): 0.012 µM

SMILES: NC1CCC(CNC(=O)[C@@H]2CCCN2C(=O)CC2c3ccccc3CCc3ccccc32)CC1.O=C(O)C(F)(F)F (some centres not stated)
Ki (Prothrombin): 0.017 µM
bioavailability [6]: 12%

SMILES: NC1CCC(CNC(=O)[C@@H]2CCCN2C(=O)CC(c2ccccc2)c2cccnc2)CC1 (single isomer, unassigned; diastereomer 1)
Ki (Serine protease 1): 2.8 µM
Ki (Prothrombin): 0.01 µM

SMILES: NC1CCC(CNC(=O)[C@@H]2CCCN2C(=O)CC(c2ccccc2)c2ccncc2)CC1 (single isomer, unassigned; diastereomer 1)
Ki (Serine protease 1): 19 µM
Ki (Prothrombin): 0.029 µM

SMILES: NC1CCC(CNC(=O)[C@@H]2CCCN2C(=O)CC(c2ccccc2)c2ccccc2)CC1.O=C(O)C(F)(F)F (some centres not stated)
Activity (Rattus norvegicus [11]): 7%
half-life [12]: 2.6 h
AUC [13]: 3.81 µM·h
2x APTT (Rattus norvegicus [14]): 0.65 µM
2x APTT (Homo sapiens): 0.67 µM
logP [3]: 0.37
Activity [7]: 7%
Ki (Coagulation factor X): 980 µM
bioavailability [15]: 10%
Ki (Plasma kallikrein): > 1000 µM
AUC [16]: 1.7 µM·h
bioavailability [17]: 58%
Concentration (Rattus norvegicus [2]): 1600 nM
bioavailability [18]: 58%
half-life [19]: 4.47 h
Ki [1]: > 1000 µM
Ki (Serine protease 1): 0.353 µM and 0.35 µM
bioavailability [20]: 10%
half-life [21]: 2.92 h
clearance [22]: 23.2 mL/min/kg
clearance [23]: 10.2 mL/min/kg
Ki (Plasminogen): 744 µM
Ki (Prothrombin): 0.002 µM

SMILES: NC1CCC(CNC(=O)[C@@H]2CCCN2C(=O)CC(c2ccccc2)C2CCCCC2)CC1 (single isomer, unassigned; diastereomer 2)
Ki (Serine protease 1): 0.3 µM
Ki (Prothrombin): 0.004 µM

SMILES: NC1CCC(CNC(=O)[C@@H]2CCCN2C(=O)CC(c2ccccc2)c2ccncc2)CC1 (single isomer, unassigned; diastereomer 2)
Ki (Coagulation factor X): 400 µM
Ki (Plasma kallikrein): > 1000 µM
Ki [1]: 436 µM
Ki (Serine protease 1): 2.2 µM
Ki (Plasminogen): 744 µM
Ki (Prothrombin): 0.0034 µM

Ki (Serine protease 1): 17 µM
Ki (Prothrombin): 0.016 µM
SMILES: CC(CC(=O)N1CCC[C@H]1C(=O)NCC1CCC(N)CC1)(c1ccccc1)c1ccccc1 (some centres not stated)

SMILES: NC1CCC(CNC(=O)[C@@H]2CCCN2C(=O)CC(c2cccnc2)c2ccc3c(c2)OCO3)CC1 (stereo in doubt)
Ki (Serine protease 1): 1.9 µM
Ki (Prothrombin): 0.0047 µM

SMILES: NC1CCC(CNC(=O)[C@@H]2CCCN2C(=O)CC(c2ccccc2)C2CCCCC2)CC1 (single isomer, unassigned; diastereomer 1)
Ki (Serine protease 1): 1.7 µM
Ki (Prothrombin): 0.008 µM

SMILES: NC1CCC(CNC(=O)[C@@H]2CCCN2C(=O)CC(c2ccccc2)c2cccnc2)CC1 (single isomer, unassigned; diastereomer 2)
Concentration (Rattus norvegicus [2]): 2890 nM

logP [3]: 1.96
Ki (Coagulation factor X): 220 µM
Ki (Plasma kallikrein): 170 µM
Ki [1]: 84 µM
Ki (Serine protease 1): 2.5 µM
bioavailability [20]: 56%
Ki (Plasminogen): 176 µM
Ki (Prothrombin): 0.014 µM
SMILES: Cl.NC1CCC(CNC(=O)[C@@H]2CCCN2C(=O)CC(C2CCCCC2)C2CCCCC2)CC1 (some centres not stated)
Activity (Rattus norvegicus [11]): 6%
Activity [7]: 1%
2x APTT (Rattus norvegicus [24]): 7.2 µM
Concentration (Rattus norvegicus [2]): 658 nM
2x APTT [5]: 7.1 µM

— ChEMBL document CHEMBL1130225, “Synthesis of a series of potent and orally bioavailable thrombin inhibitors that utilize 3,3-disubstituted propionic acid derivatives in the P3 position” (J Med Chem, 1997)
